Assay [1] has as its target T1, Adrenergic receptor alpha-1 (Rattus norvegicus, UniProt P15823+P23944+P43140).
T1 sequence (P15823 whole entry): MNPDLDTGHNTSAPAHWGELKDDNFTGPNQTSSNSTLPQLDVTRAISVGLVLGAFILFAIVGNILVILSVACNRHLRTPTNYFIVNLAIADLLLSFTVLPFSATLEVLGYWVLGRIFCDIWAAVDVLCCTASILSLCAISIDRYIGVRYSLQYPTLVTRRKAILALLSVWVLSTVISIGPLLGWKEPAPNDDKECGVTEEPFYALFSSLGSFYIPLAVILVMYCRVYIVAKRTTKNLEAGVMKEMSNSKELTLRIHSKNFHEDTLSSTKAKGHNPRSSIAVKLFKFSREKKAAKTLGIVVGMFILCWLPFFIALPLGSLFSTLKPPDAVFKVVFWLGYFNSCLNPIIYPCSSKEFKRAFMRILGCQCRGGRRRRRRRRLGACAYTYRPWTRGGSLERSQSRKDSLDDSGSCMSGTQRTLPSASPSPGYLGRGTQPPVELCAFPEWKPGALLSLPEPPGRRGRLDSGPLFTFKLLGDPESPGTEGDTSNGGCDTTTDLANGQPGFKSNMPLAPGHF
T1 sequence (P23944 whole entry): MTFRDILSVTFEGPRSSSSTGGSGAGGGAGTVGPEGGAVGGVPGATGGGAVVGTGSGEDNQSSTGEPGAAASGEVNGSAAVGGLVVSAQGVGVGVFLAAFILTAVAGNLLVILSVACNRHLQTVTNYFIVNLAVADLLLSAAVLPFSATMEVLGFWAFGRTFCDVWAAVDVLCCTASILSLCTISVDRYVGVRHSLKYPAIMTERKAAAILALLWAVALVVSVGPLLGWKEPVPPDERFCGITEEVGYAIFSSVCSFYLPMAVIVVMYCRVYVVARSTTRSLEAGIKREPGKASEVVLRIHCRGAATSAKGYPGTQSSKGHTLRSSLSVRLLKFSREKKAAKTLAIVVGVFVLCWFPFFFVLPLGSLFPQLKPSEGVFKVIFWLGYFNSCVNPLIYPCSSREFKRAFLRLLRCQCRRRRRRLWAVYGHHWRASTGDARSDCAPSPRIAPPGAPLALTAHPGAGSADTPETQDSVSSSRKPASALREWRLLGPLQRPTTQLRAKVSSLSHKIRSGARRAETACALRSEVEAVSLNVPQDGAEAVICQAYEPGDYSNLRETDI
T1 sequence (P43140 whole entry): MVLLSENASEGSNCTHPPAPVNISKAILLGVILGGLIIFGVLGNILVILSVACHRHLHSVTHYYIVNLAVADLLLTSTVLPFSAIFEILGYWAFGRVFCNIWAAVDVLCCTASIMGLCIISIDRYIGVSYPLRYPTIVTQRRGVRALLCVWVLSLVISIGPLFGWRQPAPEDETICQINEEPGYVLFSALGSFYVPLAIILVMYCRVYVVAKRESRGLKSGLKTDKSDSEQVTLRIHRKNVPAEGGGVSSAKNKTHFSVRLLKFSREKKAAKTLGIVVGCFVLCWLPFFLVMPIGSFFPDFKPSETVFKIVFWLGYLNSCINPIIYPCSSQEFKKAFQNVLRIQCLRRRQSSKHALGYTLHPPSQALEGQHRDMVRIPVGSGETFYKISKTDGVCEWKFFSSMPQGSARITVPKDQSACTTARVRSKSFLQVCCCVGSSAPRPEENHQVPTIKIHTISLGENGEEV
As to the kind of experiment: Binding affinity (Ki) at Alpha-1 adrenergic receptor using rat brain cells with prazosin (0.20 nM) as a radioligand and […] as a blank agent. The format is cell-based. Summed up:
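Whole rat brain homogenate (excluding cerebellum) incubated with 0.20 nM [3H]prazosin, 30 °C, 30 min. Nonspecific binding defined with 2 µM phentolamine. Filtration harvest, tritium counted by scintillation. Screened at 1 and 10 µM; ≥6 concentrations if ≥30% inhibition at 1 µM. IC50 from curve fit, converted to Ki by Cheng-Prusoff using the radioligand Kd.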

For assay [2], the target named is T1, Adrenergic receptor alpha-1. As to the kind of experiment: Binding affinity at Alpha-1 adrenergic receptor using rat forebrain cells with prazosin (0.20 nM) as radioligand and […] as blank agent.
The target is the same in assay [3]. As to the kind of experiment: Binding affinity (Ki) at Alpha-1 adrenergic receptor using rat forebrain cells with prazosin (0.20 nM) as a radioligand and […] as a blank agent.

SMILES strings stand for the structures.

The values that follow come from ChEMBL document CHEMBL1135426, “Synthesis, receptor potency, and selectivity of halogenated diphenylpiperidines as serotonin 5-HT2A ligands for PET or SPECT brain imaging” (J Med Chem, 2002).

Usually Ki stands for the dissociation constant of the complex between target and ligand, obtained from inhibition or displacement.

For `O=C(c1ccc(F)cc1)C1CCN(CCc2cccc(I)c2)CC1`, the Ki in assay [1] is listed as 4.92 nM.

In assay [2], `OC(c1ccc(F)cc1)C1CCN(CCc2ccc(F)cc2)CC1` (stereo unspecified) gave an inhibition constant (Ki) of 303 nM. This counts as sub-micromolar.

As for `O=C(c1ccc(F)cc1)C1CCN(CCc2ccc(I)cc2)CC1`, the Ki in assay [3] was 26.1 nM.

As for `O=C(c1ccc(F)cc1)C1CCN(CCc2ccccc2I)CC1`, the Ki in assay [2] is 24.8 nM.

With `OC(c1ccc(F)cc1)C1CCN(CCc2ccccc2I)CC1` (stereo unspecified), the Ki in assay [3] stood at 108 nM.

Take `O=C(c1ccc(F)cc1)C1CCN(CCc2ccc(F)cc2)CC1`: the Ki in assay [2] came out at 33.6 nM.
